Measurements pooled from the literature.
Compare with care: the assays were run in different laboratories.
Target: Mitogen-activated protein kinase 13 (MAPK13, Homo sapiens, UniProt O15264)
Sequence (O15264 1-365, as in one of the studies): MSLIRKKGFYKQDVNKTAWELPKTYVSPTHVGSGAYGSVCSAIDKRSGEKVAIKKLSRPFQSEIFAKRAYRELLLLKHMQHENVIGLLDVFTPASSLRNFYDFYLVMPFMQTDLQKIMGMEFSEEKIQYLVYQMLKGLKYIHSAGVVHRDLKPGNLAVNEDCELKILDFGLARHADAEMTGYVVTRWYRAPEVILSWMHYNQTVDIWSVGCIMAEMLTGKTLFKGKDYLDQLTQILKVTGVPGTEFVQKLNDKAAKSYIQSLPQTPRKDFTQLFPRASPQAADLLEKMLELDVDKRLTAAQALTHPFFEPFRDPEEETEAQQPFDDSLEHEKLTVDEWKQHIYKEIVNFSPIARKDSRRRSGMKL

COc1cc2ncnc(Nc3ccc(Oc4ccccc4)c(C)c3C)c2cc1OC
inhibition (enzyme activity; inhibitor; 1 µM): 2%

CN(C)C1CCN(CC#Cc2nn(C3CCCC3)c3nc(NCc4ccccc4)ncc23)C1 (centres unmarked)
inhibition (enzyme activity; inhibitor; FRET; 1 µM): 0%

Cc1ccc(Nc2nccc(N(C)c3ccc4c(C)n(C)nc4c3)n2)cc1S(N)(=O)=O
inhibition (enzyme activity; inhibitor; 10 µM): 0%

O=C(Nc1cnn(-c2csc(C(=O)NC3COC3)c2)c1)Nc1ccccc1Cl
remaining activity (enzyme activity; inhibitor; 5 µM): 122%

Cc1nc(Cc2cccc(C(F)(F)F)c2)sc1-c1ccc(C(N)=O)nc1
remaining binding (cell-free assay; competition with immobilised ligand; 1 µM): 99%

CNC(=O)c1cc2c(Oc3ccc(NC(=O)C4(C(=O)Nc5ccc(F)cc5)CC4)cc3)ccnc2cc1OC
inhibition (enzyme activity; inhibitor; radiometric; 1 µM): 83%

CCN(CC)c1ccc(C2=NNC(=O)CC2C)cc1[N+](=O)[O-] (centres unmarked)
remaining activity (enzyme activity; inhibitor; 10 µM): 97%

COc1cc2c(Nc3ccc(Br)cc3F)ncnc2cc1OCC1CCN(C)CC1
remaining signal (cell-free assay; 0.5 µM): 95.5%

Cn1c2c(c3ccc(Cl)c(Cl)c31)C(C#N)C1(CCOCC1)NC2=O (centres unmarked)
ΔTm (thermal stability; DSF; 10 µM): 0.4 °C

Cc1cc(NC(=O)c2cccc3cc(-c4cccc5[nH]nc(N)c45)ccc23)ccc1F
activity vs control (enzyme activity; inhibitor; 0.1 µM): 101%

O=C(NCc1ncc(C(F)(F)F)cc1Cl)c1ccc2c(c1)C1(CCS(=O)(=O)CC1)[C@H](C1CC1)N2S(=O)(=O)c1ccc(F)cc1
remaining binding (cell-free assay; competition with immobilised ligand; 1 µM): 99%

Cc1ccc(C(=O)Nc2ccc(CN3CCN(C)CC3)c(C(F)(F)F)c2)cc1C#Cc1cnc2cccnn12
remaining activity (enzyme activity; inhibitor; 23.5 nM): 93%

O=C(Nc1ccc(Oc2ccc(F)cc2)cc1)N1CCc2ncccc2[C@H]1c1ccc(F)cc1
remaining binding (cell-free assay; competition with immobilised ligand; 1 µM): 96%

FC(F)c1nc2ccccc2n1-c1nc(N2CCOCC2)nc(N2CCOCC2)n1
remaining activity (enzyme activity; inhibitor; 10 µM): 107%

Cc1noc([C@H]2C[C@@H](c3ccc(C(F)(F)F)cc3)CN(C(=O)N3CCS(=O)(=O)C3)C2)n1
remaining binding (cell-free assay; competition with immobilised ligand; 1 µM): 100%

Cn1c2c(c3ccc(Cl)c(Cl)c31)C(C#N)C(C)(C)NC2=O (centres unmarked)
ΔTm (thermal stability; DSF; 10 µM): 1.4 °C

O=C(Nc1cccnn1)N1CCC(=Cc2cccc(Oc3ccc(C(F)(F)F)cn3)c2)CC1
remaining binding (cell-free assay; competition with immobilised ligand; 1 µM): 86%

Cn1c2c(Cl)c(Cl)ccc2c2cn[nH]c(=O)c21
ΔTm (thermal stability; DSF; 10 µM): 0 °C

CNC(=O)c1cc(Oc2ccc(NC(=O)Nc3ccc(Cl)c(C(F)(F)F)c3)cc2)ccn1
inhibition (enzyme activity; inhibitor; 10 µM): 56%

O=C(O)[C@@H]1[C@@H](Cn2nnc3ccccc3c2=O)CC[C@H]1C(=O)c1ccc(OCCC2CCOCC2)cc1
remaining binding (cell-free assay; competition with immobilised ligand; 1 µM): 94%
